# Screening data from PubChem.
# MPTP inh: permeability transition pore inhibition. isolated mouse mitochondria, Ca2+ swelling absorbance, 30 min. inhibition, % at 10 µM. 360,000 tested, 1.4% active. AID 602449;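 active = inhibition of 50% or more, scaled per plate between neutral and stimulator controls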;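 note: 0% = DMSO wells given calcium and 100% = 1 mM EGTA wells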
# TAAR1 antag: human TAAR1 antagonism. Q96RJ0. CHO RD-HGA16 TAAR1, Fluo-8 calcium fluorescence, antagonist. inhibition, % at 3 µM. 360,000 tested, 1.5% active. AID 624466;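 active = inhibition above a per-plate cutoff, the mean inhibition of test compounds on that plate plus 3 SD, cut at about 49% in these data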;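 note: 0% = DMSO plus EC80 beta-PEA response and 100% = DMSO alone without agonist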
# Target sequence (Q96RJ0 whole entry, looked up): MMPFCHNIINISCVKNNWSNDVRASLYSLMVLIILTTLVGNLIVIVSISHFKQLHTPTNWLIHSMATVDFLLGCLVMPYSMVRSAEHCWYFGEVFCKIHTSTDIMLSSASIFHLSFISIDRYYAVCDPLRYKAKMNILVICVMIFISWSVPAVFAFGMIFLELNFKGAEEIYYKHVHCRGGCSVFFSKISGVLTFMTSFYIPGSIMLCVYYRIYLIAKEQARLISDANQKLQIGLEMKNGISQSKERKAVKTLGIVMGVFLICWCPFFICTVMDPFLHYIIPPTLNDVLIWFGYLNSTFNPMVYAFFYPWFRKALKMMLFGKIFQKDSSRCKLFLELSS
#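 Assay system: CHO-derived RD-HGA16 cells stably expressing human TAAR1 plus Gα16. Timing: 140 s kinetic read after compound, 140 s after agonist. Technique: kinetic Fluo-8 calcium fluorescence measurement. Measure: % inhibition of agonist calcium response.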
# TAAR1 ag: agonists of human TAAR1. Q96RJ0. CHO RD-HGA16 TAAR1, Fluo-8 calcium fluorescence; vehicle wells 0%, saturating PEA agonist 100%. activation, % at 3 µM. 360,000 tested, 0.99% active;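 active = activation above the mean activation of all test compounds in the run plus 3 SD, cut at about 38% in these data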
#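 Test system: RD-HGA16 (CHO) cells co-expressing Gα16 and hTAAR1 / Benchmarks: DMSO vehicle as 0%, PEA at EC100 as 100% / Repeats: no replicates (n 1) / Measure: % activation from peak over basal fluorescence ratio, DMSO-to-PEA scaled / Timing: 17-24 h plating, Fluo-8 75 min 37 °C, 30 min RT / Technique: kinetic Fluo-8 calcium fluorescence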
# DAGLB inhibitor: blocks human DAGLB lipase activity | 340,000 tested, 0.059% active | HEK293T DAGLB membrane lysate, EnzChek fluorogenic substrate | AID 504411 | inhibition, % at 5.17 µM | Q8NCG7; in the data active = inhibition above about 34%;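 note: 0% = enzyme with vehicle and 100% = wells lacking enzyme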
# GPR7 antag: antagonists of human GPR7 (neuropeptides B/W receptor 1) | P48145 | 290,000 tested, 1.1% active | GPR7-expressing cells, fluorescence antagonist assay | inhibition, % at 4.4 µM; in the data active = inhibition above about 16%, passing the limit was not always enough;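 note: cells stimulated with the agonist NPW; 0% = agonist with vehicle and 100% = vehicle without agonist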
# Target sequence (P48145 whole entry, looked up): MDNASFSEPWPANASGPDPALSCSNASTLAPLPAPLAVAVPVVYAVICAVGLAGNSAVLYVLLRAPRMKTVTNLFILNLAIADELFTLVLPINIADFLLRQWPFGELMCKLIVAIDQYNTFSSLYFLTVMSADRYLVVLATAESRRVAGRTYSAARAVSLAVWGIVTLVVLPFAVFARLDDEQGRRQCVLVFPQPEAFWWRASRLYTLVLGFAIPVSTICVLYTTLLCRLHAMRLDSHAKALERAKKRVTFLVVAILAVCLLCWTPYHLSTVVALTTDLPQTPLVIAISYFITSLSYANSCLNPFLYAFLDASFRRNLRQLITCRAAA
# TAAR1 ag confirm: confirmation of human TAAR1 agonists | shares compounds with TAAR1 ag | CHO RD-HGA16 TAAR1, Fluo-8 calcium fluorescence; scaled: DMSO 0%, maximal phenethylamine 100% | activation, % at 3 µM | AID 651783 | 2,400 tested, 82% active;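 active = activation above a cutoff set at the run's mean compound activation plus 3 SD, cut at about 39% in these data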
# Ga16 ag counter: nonselective agonism, TAAR1 counter-screen | 2,400 tested, 50% active | shares compounds with TAAR1 ag | CHO-Ga16 parental, Fluo-8 calcium fluorescence; normalized to maximal ATP response, DMSO zero | activation, % at 3 µM;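 active = activation above the run cutoff, the mean activation over all tested wells plus 3 SD, cut at about 12% in these data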;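 note: 0% = DMSO wells and 100% = maximal ATP response on the peak over basal ratio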
# TAAR1 desens: counter-screen for human TAAR1 agonists: agonists that desensitize TAAR1. CHO RD-HGA16 hTAAR1, Fluo-8 calcium, beta-PEA response inhibition. 2,400 tested, 46% active. shares compounds with TAAR1 ag. AID 651951. inhibition, % at 3 µM;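 active = inhibition above the run cutoff, the mean inhibition of all test compounds plus 3 SD, cut at about 49% in these data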;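 note: beta-PEA stimulus applied at its EC80; loss of beta-PEA calcium signal after compound pretreatment read as receptor desensitization; 0% = DMSO with beta-PEA at EC80 and 100% = DMSO alone without agonist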
# Ga16 nonsel ant: nonselective Ga16 antagonist in TAAR1 agonist counter-screen | shares compounds with TAAR1 ag | CHO-Ga16 ATP-induced calcium, Fluo-8 fluorescence | inhibition, % at 3 µM | 2,400 tested, 39% active | AID 651952;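 active = inhibition above the plate's mean compound inhibition plus 3 SD, computed per plate, cut at about 22% in these data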;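 note: 0% = EC80 ATP with DMSO and 100% = DMSO wells without ATP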
# Numbers without * were called inactive; x = no result shown; ! = a repeat was not active. Rows were chosen to be rich in hits. Some 4% of all compounds tested hit in one or more screens of this group.
SMILES,MPTP inh,TAAR1 antag,TAAR1 ag,DAGLB inhibitor,GPR7 antag,TAAR1 ag confirm,Ga16 ag counter,TAAR1 desens,Ga16 nonsel ant
O=C(Cc1ccccc1)Nc1ccc(NC(=O)c2ccccc2)nc1,-2,3,53*,0,-3,64*,2,31,12
Cc1cccc(C)c1NC(=O)C(CCc1ccccc1)N1CCN(CCN(C)C)CC1 (centres undefined),x,-5,1,x,x,x,x,x,x
O=C(NC1CCCCC1)c1cccc2c1C(=O)c1ccc(N3CCC(Cc4ccccc4)CC3)cc1S2(=O)=O,1,61*,52*,-16,x,30,29*,33,38*
COC(=O)C1(F)C(=O)NC(=O)NC1OC (centres undefined),x,-17,1,x,x,x,x,x,x
Cc1cccc(C)c1C(O)c1ncc(-c2cccc(C(F)(F)F)c2)[nH]1 (centres undefined),2,2,12,x,x,x,x,x,x
COCCNc1nc(NCCOc2ccccc2Cl)c2sc(-c3ccccc3)cc2n1,6,-3,-1,x,x,x,x,x,x
COC(=O)[C@H](CCSC)NC(=O)NCCc1ccccc1F,-2,-1,47*,1,-4,53*,1,26,8
Cc1ccccc1OCCC(=O)Nc1cc(S(=O)(=O)N2CCCCC2)ccc1N1CCN(C)CC1,-4,49*,90*,2,x,105*,73*,78*,59*
COc1ccc(NC(=O)c2cc(-c3sc(NC(=O)c4ccccc4)nc3C)n(CCO)n2)cc1,0,12,5,x,x,x,x,x,x
O=C(Nc1ccc(F)cc1)Nc1ccc(Oc2ncnc3cc(Cl)ccc23)nc1,20,29,56*,1,-13,75*,1,81*,6
Cc1cc(N2CCCC2)c(F)cc1/C=C\[N+](=O)[O-],-1,81*,193*,-11,11,61*,68*,60*,70*
NC(Cc1ccc(F)cc1)c1csc(Nc2cc(Oc3ccccc3)ncn2)n1 (centres undefined),5,44,71*,x,x,85*,36*,61*,43*
Nc1nonc1-n1nnc(C(=O)N/N=C/c2cccs2)c1-c1ccc2c(c1)OCO2,0,66*,141*,2,-17,122*,81*,65*,28*
Cc1cc(N(CCO)CCO)nc(-n2nc(C)cc2C)n1,-3,-3,5,-4,-6,x,x,x,x
CC1CC(C)CN(Cc2nc(N)nc(Nc3ccccc3)n2)C1 (centres undefined),-7,11,4,0,-7,x,x,x,x
N#Cc1cccnc1N1CCN(C(C(=O)NC2CCCC2)c2ccc(F)cc2)CC1 (centres undefined),2,-22,3,x,x,x,x,x,x
CCOC(=O)NC(NCCc1ccccc1)(C(F)(F)F)C(F)(F)F,0,87*,87*,1,5,98*,15*,87*,-8
CCN1CCN(c2ncc(C(=O)Nc3cc(Cl)c(OC)cc3OC)c3ccccc23)CC1,5,1,3,0,-12,x,x,x,x
CC1(C(=O)NS(=O)(=O)c2ccc3c(c2)CCO3)CCN1C(=O)Cc1ccc(-c2ccccc2)cc1 (centres undefined),0,-37,8,x,x,x,x,x,x
Cc1nnc(NC(=O)c2sc3nc(-c4cccs4)cc(C(F)(F)F)c3c2N)s1,24,89*,78*,-19,5,62*,77*,80*,80*
O=C(c1ccccc1)c1ccc(OCC(O)CNCc2ccc(F)cc2)cc1 (centres undefined),1,13,48*,-3,16,48*,19*,20,24*
COc1ccc(C(=O)CSC2=C(C#N)C3(CCCCC3)C(C#N)=C(N)N2)cc1,5,11,25,0,7,x,x,x,x
CC(=O)N1CCN(c2ccc(N3CCN(C(C)=O)[C@H](C)C3)c(C)c2)[C@@H](C)C1,x,-15,0,x,x,x,x,x,x
COc1ccccc1NC(=O)N(C)C[C@H]1OCc2cn(nn2)CCCC(=O)N([C@H](C)CO)C[C@@H]1C,x,6,1,x,x,x,x,x,x
O=C(Cc1ccccc1)NC(=S)Nc1cccc(C(F)(F)F)c1,5,43,55*,-12,8,33,15*,38,18
SMILES,MPTP inh,TAAR1 antag,TAAR1 ag,DAGLB inhibitor,GPR7 antag,TAAR1 ag confirm,Ga16 ag counter,TAAR1 desens,Ga16 nonsel ant
O=C(/C=C/c1ccc(F)cc1)NC(=S)NNC(=O)[C@H]1C[C@@H]1c1ccccc1,14,82*,132*,12,4,88*,99*,72*,66*
C[C@H]1[C@@H](c2ccccc2)Oc2ccc(Cl)cc2S(=O)(=O)N1Cc1ccc(Cl)cc1,x,-33,0,x,x,x,x,x,x
COCC(=O)N(C)[C@H]1C[C@H]2c3[nH]c4c(-c5ccccc5)cccc4c3CCN2C(=O)[C@H]1[C@H](C)O,x,20,3,x,x,x,x,x,x
C=CCN=C1NC(c2ccccc2)C(C(=O)OC)=C(C)N1Cc1cccc(C(F)(F)F)c1 (centres undefined),x,87*,116*,x,x,92*,61*,81*,67*
N#CCC1(O)C(=O)N(Cc2ccccc2)c2ccccc21 (centres undefined),-1,-5,1,x,x,x,x,x,x
CCN(CC)CCOC(=O)c1ccc(NC(=O)CCCN2C(=O)/C(=C/c3cccs3)SC2=S)cc1,0,12,17,0,20,x,x,x,x
CC(Cc1ccccc1)N/C=C1\CC(=O)NC1=O (centres undefined),-1,53*,74*,0,-5,72*,0,23,6
Cc1ccc(Cl)cc1N1C(=O)CC(Sc2ccccc2N)C1=O (centres undefined),0,21,-1,-2,x,x,x,x,x
CCOC(=O)C1=C(Cc2ccc(C)cc2)C(=O)c2ccccc2C1=O,x,54*,54*,x,6,19,23*,42,44*
CCc1nc2ccc(C(=O)Nc3ccc(Cl)c(Cl)c3)cn2c1N(C)Cc1ccc(OC)cc1,7,16,3,x,x,x,x,x,x
CC(C)c1nc2c(c(=O)c3ccccc3n2C)c(=O)n1CCc1ccccc1,16,23,76*,x,-20,43*,37*,28,20
COc1ccc(Cc2nnc(NC(=O)CSc3ccc(Cl)cc3)s2)cc1OC,x,35,87*,x,-5,75*,42*,36,20
CC(=O)c1ccc(-c2cnc3c(NC=O)cc(-c4cnn(C)c4)cn23)cc1,1,-17,3,x,x,x,x,x,x
